KCNK3 block – human KCNK3 channel inhibitors, primary screen, CHO cells, FluxOR thallium flux, B-score. FluxOR fluorescence; stronger effect = lower value. Potassium channel subfamily K member 3 (Homo sapiens), O14649. B-score at 10 µM. 340,000 compounds, 0.84% hits. AID 602410, 2012;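 active = B-score under library mean minus 4 SD, starting fluorescence ratio at most library mean plus 5 SD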;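 note: more negative B-score means stronger inhibition of thallium flux through KCNK3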
KCNK9 block – KCNK9 potassium channel inhibitors, primary screen, HEK293 cells, thallium flux | AID 488922, 2010 | FluxOR thallium flux fluorescence; stronger effect = lower value | Potassium channel subfamily K member 9 (Homo sapiens), Q9NPC2 | 310,000 compounds, 1.2% hits | B-score at 10 µM;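 active = ratio B-score over 3 SD below the library mean, with starting fluorescence within 5 SD of its mean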;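 note: negative B-score means less thallium flux so channel inhibition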
KCNQ1 act – potentiators or activators of KCNQ1 channel, primary screen, cell-based, thallium flux, high-throughput; CHO-K1 KCNQ1, thallium flux FluxOR fluorescence; stronger effect = higher value; AID 2648, 2010; 310,000 compounds, 0.35% hits; B-score at 10 µM; Potassium voltage-gated channel subfamily KQT member 1 (Homo sapiens), P51787;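 active = fluorescence ratio B-score, a plate-corrected score, at least three library SD, with initial intensity B-score within 5 SD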
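Material: CHO-K1 cells stably expressing KCNQ1. Medium: assay buffer for compound exposure, DMSO matched across wells. Reagent: K+/Tl+ depolarizing stimulus. Compound dosing: single-concentration screen. Times: 37 °C overnight plating, 90-min dark dye load, 20-min compound pretreatment. Technique: FluxOR Tl+ flux fluorescence.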
KCC2 mod – KCC2 cotransporter modulators, thallium flux, primary screen, cell-based, HEK293 KCC2, FluoZin-2 fluorescence, MLSMR | Solute carrier family 12 member 5 (Homo sapiens), Q9H2X9 | B-score of Tl+ flux slope (higher = more flux/activation; lower = inhibition) at 10 µM | 190,000 compounds, 2.2% hits | KCC2 cells, thallium flux FluoZin-2 fluorescence;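 active = thallium flux slope and its plate-corrected score both differing from the plate sample mean at a set confidence after two filtering rounds, in either direction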;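 note: slope of fluorescence scaled to starting intensity during 10 to 20 s after thallium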
KCNQ1 inh – inhibitors of human KCNQ1 channel, primary screen, cell-based, thallium flux, high-throughput; 310,000 compounds, 1.3% hits; Potassium voltage-gated channel subfamily KQT member 1 (Homo sapiens), P51787; B-score at 10 µM; AID 2642, 2010; CHO-K1 KCNQ1, FluxOR thallium flux fluorescence; stronger effect = higher value;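 active = compounds whose thallium flux B-score, printed positive for inhibition, exceeds three library SD while starting fluorescence stays within three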;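 note: channel opened by potassium depolarization with thallium stimulus after 20 min compound exposure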
hERG protect – hERG rescue from dofetilide block, primary screen, cell-based, CHO-hERG, FluxOR thallium flux, dofetilide IC70. Voltage-gated inwardly rectifying potassium channel KCNH2 (Homo sapiens), Q12809. dofetilide IC70 present. activation (rescue from dofetilide block), less the hit threshold, % at 10 µM. 310,000 compounds, 0.51% hits;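 active = activation above the mean of controls blocked by dofetilide plus 5 SD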;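 note: thallium influx through hERG after potassium depolarization seen as dye fluorescence rise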
KCNK9 inh conf – KCNK9 potassium channel inhibitors, confirmation, HEK293 cells, thallium flux, duplicate; FluxOR thallium flux fluorescence; 4,900 compounds, 43% hits; shares compounds with KCNK9 block; inhibition, % at 10 µM;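 active = thallium signal inhibited by more than 5 SD of the compound-free buffer control wells, on both duplicate plates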;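 note: 0% = assay buffer control wells without compound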
Kir2-1 spec – mouse Kir2.1 channel inhibition, confirmation, selectivity assay for KCNK9 modulator project, cell-based, HEK293, thallium flux | inhibition, % at 10 µM | shares compounds with KCNK9 block | 4,900 compounds, 4% hits | Kir2.1 cells, FluxOR thallium flux fluorescence;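 active = thallium signal drop more than 5 SD beyond the mean of the no-compound control wells, seen in both duplicate plates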;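 note: signal is fluorescence rise after thallium addition divided by baseline fluorescence; plate controls were assay buffer only for no effect and full block by chlorpromazine control for full effect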
HEK293 Tl ctr – thallium flux in non-induced HEK293 cells, confirmation, counter-screen for KCNK9 inhibitor project, cell-based, second counter screen, non-induced KCNK9-HEK293 | inhibition, % at 10 µM | shares compounds with KCNK9 block | 4,900 compounds, 40% hits | FluxOR thallium flux;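 active = thallium signal drop beyond 5 SD of the untreated control mean, on both duplicate plates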;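 note: plate controls were buffer only IC0 wells for no effect and SID17386958 at its maximal inhibitory level for full effect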
An asterisk follows results filed as active; ! = not confirmed by another sample. Most compounds without a hit are left out; they make up all but 4.1% or so of the library.

What do the screens show for `Oc1c(Cl)cc(Cl)cc1/C=N/Nc1ncc(Br)cn1`?
KCNK3 block: inactive; KCNK9 block: inactive; KCNQ1 act: inactive; KCC2 mod: 0.13; KCNQ1 inh: inactive; hERG protect: -11

Results for CCOC(=O)[C@@H]1[C@H]2COc3ccccc3[C@@H]2N2C(=O)N(c3cccc(Cl)c3)C(=O)[C@@]12C ?
KCNK3 block: inactive; KCNK9 block: -12*; KCNQ1 act: inactive; KCNQ1 inh: inactive; hERG protect: -14; KCNK9 inh conf: 56%*; Kir2-1 spec: inactive; HEK293 Tl ctr: 35%*

How did CCCCOn1c(C)c(C(=O)OCC)c2c3nonc3ccc21 do in these assays?
KCNK3 block: inactive; KCNK9 block: -8.4*; KCNQ1 act: inactive; KCC2 mod: -3.5*; KCNQ1 inh: inactive; hERG protect: -11; KCNK9 inh conf: 33%*; Kir2-1 spec: inactive; HEK293 Tl ctr: 32%*

How did CCOC(=O)C1CCN(Cc2cc(Cl)c3ccccc3c2O)CC1 do in these assays?
KCNK3 block: inactive; KCNK9 block: inactive; KCNQ1 act: inactive; KCNQ1 inh: inactive; hERG protect: 0; KCNK9 inh conf: inactive; Kir2-1 spec: inactive; HEK293 Tl ctr: inactive

How did Cc1cccc(N2CCN(Cc3nc(-c4cccc(Cl)c4)oc3C)CC2)n1 do in these assays?
KCNK3 block: inactive; KCNK9 block: inactive; KCNQ1 act: inactive; KCC2 mod: 0.59; KCNQ1 inh: inactive; hERG protect: -17; KCNK9 inh conf: inactive; Kir2-1 spec: inactive; HEK293 Tl ctr: inactive

What do the screens show for `O=[N+]([O-])c1ccc(CSc2ccc(S(=O)(=O)N3CCOCC3)cn2)cc1`?
KCNK3 block: inactive

What do the screens show for `Cc1ccccc1N1CCN(CCCN2C(=O)CC(=C(c3ccccc3)c3ccccc3)C2=O)CC1`?
KCNK3 block: inactive; KCNK9 block: inactive; KCNQ1 act: inactive; KCC2 mod: 1.7; KCNQ1 inh: inactive; hERG protect: -11; KCNK9 inh conf: inactive; Kir2-1 spec: inactive; HEK293 Tl ctr: inactive

Results for C#CCCOC(=O)N1C2=NC(C(=O)OC)=C(C(=O)OC)[C@@H]3N(Cc4ccccc4)c4ccccc4[C@]23C[C@H]1C(=O)OC ?
KCNK3 block: inactive; KCNK9 block: -9.5*; KCNQ1 act: inactive; KCC2 mod: -1.2; KCNQ1 inh: inactive; hERG protect: -6; KCNK9 inh conf: 51%*; Kir2-1 spec: inactive; HEK293 Tl ctr: 34%*

What do the screens show for `CCCCCCCCCCOC(=O)Cn1c(COc2ccc(OC)cc2)[n+](C)c2ccccc21`?
KCNK3 block: inactive; KCNK9 block: -17*; KCNQ1 act: inactive; KCNQ1 inh: 10*; hERG protect: -29; KCNK9 inh conf: 70%*; Kir2-1 spec: 75%*; HEK293 Tl ctr: 33%*!

What do the screens show for `Cc1ccc(C(=O)N2CCCc3ccccc32)c(F)c1F`?
KCNK3 block: inactive; KCNK9 block: inactive; KCNQ1 act: inactive; KCNQ1 inh: inactive; hERG protect: -8

Bioassay records deposited in PubChem BioAssay by several laboratories.
